{"source": "paper PMC4836853", "about": "(Arteriosclerosis, thrombosis, and vascular biology, 2016)", "key": {"PAR1 [1]": {"biological_target": "T1, PAR1 (Homo sapiens, UniProt P25116)", "T1 sequence (P25116 22-425)": "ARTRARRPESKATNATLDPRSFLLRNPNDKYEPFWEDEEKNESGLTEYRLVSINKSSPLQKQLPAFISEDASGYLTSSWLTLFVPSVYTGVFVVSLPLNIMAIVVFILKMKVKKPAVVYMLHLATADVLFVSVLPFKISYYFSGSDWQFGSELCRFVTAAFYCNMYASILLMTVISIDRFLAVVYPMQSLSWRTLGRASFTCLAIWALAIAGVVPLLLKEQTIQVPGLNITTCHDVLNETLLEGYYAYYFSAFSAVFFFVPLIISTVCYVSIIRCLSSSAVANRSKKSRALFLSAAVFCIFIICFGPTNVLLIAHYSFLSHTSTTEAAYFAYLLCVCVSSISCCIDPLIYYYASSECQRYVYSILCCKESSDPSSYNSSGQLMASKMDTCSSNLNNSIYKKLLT", "assay": "Ex vivo platelet aggregation to PAR1 agonist SFLLRN", "assay_type": "in vivo", "settings": "for inhibition at 2 mg/kg: read-out: inhibition of final aggregation to 8 μmol/L SFLLRN, 2 mg/kg"}, "[2]": {"assay": "Safety, tolerability and hemostasis parameters in phase 1 subjects", "assay_type": "in vivo, human", "method_in_brief": "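Single ascending IV doses went to subjects with CAD or multiple CAD risk factors. Cohorts of 0.01–2 mg/kg received 1-h infusions; a final 0.5 mg/kg cohort received a 2-h infusion after antiallergic premedication. Assessments were at baseline, 0.5, 1, 2, 6 and 24 h, and 7–10 days. APTT, INR, ACT and bleeding time were regressed on dose using repeated-measures mixed-effects models with Bonferroni post hoc correction.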"}, "[3]": {"assay": "Pharmacokinetics of PZ-128 in plasma and urine after 1 to 2 hours iv infusion", "assay_type": "in vivo, human"}, "PAR1 [4]": {"biological_target": "T1, PAR1", "settings": "cited from earlier work"}, "PAR1 [5]": {"biological_target": "T1, PAR1", "settings": "cited from earlier work", "remark": "listed apart in the source"}}, "note": "“Also recorded” adds a separate entry of the source. Where two headings read alike, the source gives them in different places. Peptide text beside a SMILES is read from it. * marks the point of attachment. Palmitoyl = CCCCCCCCCCCCCCCC(=O)*", "data": [{"smiles": "CCCCCCCCCCCCCCCC(=O)N[C@@H](CCCCN)C(=O)N[C@@H](CCCCN)C(=O)N[C@@H](CO)C(=O)N[C@@H](CCCNC(=N)N)C(=O)N[C@@H](C)C(=O)N[C@@H](CC(C)C)C(=O)N[C@@H](Cc1ccccc1)C(N)=O", "note": "[PZ-128] (Palmitoyl-KKSRALF-NH2)", "values": [{"measurement": "inhibition at 2 mg/kg", "setting": "PAR1 [1]; 1 to 2-hour time points", "value": "96 to 98", "unit": "%"}, {"measurement": "inhibition at 2 mg/kg", "setting": "PAR1 [1]; 6 to 192-hour time points", "value": "15 to 21", "unit": "%"}, {"measurement": "inhibition at 0.3 mg/kg", "setting": "PAR1 [1]; read-out: mean inhibition of platelet aggregation (final), 8 μmol/L SFLLRN, 0.3 mg/kg, 30 minutes to 6 hours", "value": "20 to 40", "unit": "%"}, {"measurement": "inhibition at 0.5 mg/kg", "setting": "PAR1 [1]; read-out: mean inhibition of platelet aggregation (final), 8 μmol/L SFLLRN, 0.5 mg/kg, 30 minutes to 6 hours", "value": "40 to 60", "unit": "%"}, {"measurement": "tolerability / allergic response", "setting": "[2]; 0.5 mg/kg, 2-hour infusion, antiallergic premedication", "value": "none of these subjects had an allergic response; also recorded: appeared to be well tolerated"}, {"measurement": "tolerability", "setting": "[2]; 0.01-, 0.03-, 0.1-, and 0.3-mg/kg, 1-hour intravenous infusion", "value": "well tolerated"}, {"measurement": "transient tingling or numb sensation in the skin", "setting": "[2]; 0.5–2 mg/kg", "value": "commonly reported"}, {"measurement": "subjects with no hemodynamic effects", "setting": "[2]; 2-mg/kg dose over the 1-hour infusion", "value": 50, "unit": "%"}, {"measurement": "effects on coagulation, hemostasis parameters, or bleeding", "setting": "[2]; any dose", "value": "No significant effects"}, {"measurement": "heart rate, ECG parameters (RR, PR, QRS, QT, QTc, QTd) or pulmonary function", "setting": "[2]; any dose", "value": "no significant changes"}, {"measurement": "most important adverse event", "setting": "[2]; highest doses (1–2 mg/kg), 1-hour infusion", "value": "acute allergic reactions"}, {"measurement": "clinical chemistry, hematology, urinalysis", "setting": "[2]; human, in vivo", "value": "not significantly affected"}, {"measurement": "drug in plasma at 24 to 192 hours", "setting": "[3]; all subjects", "value": "undetectable; also recorded: no detectable drug"}, {"measurement": "PZ-128 in urine", "setting": "[3]; any time point, all subjects", "value": "nondetectable; also recorded: little or no PZ-128 detected; also recorded: not renally cleared"}, {"measurement": "Cmax", "setting": "[3]; human, plasma, intravenous", "value": "4700 to 21500", "unit": "nM"}, {"measurement": "Vd", "setting": "[3]; human, plasma, intravenous", "value": "0.11 to 0.17", "unit": "L/kg"}, {"measurement": "Cmax", "setting": "[3]; human, plasma, intravenous, 0.5 mg/kg", "value": "1800 to 2700", "unit": "nM"}, {"measurement": "half-life", "setting": "[3]; human, plasma, iv", "value": "1.3 to 1.8", "unit": "h"}, {"measurement": "level at time molar", "setting": "[3]; human, plasma, iv", "value": "1000 to 3000", "unit": "nM"}, {"measurement": "level at time molar at 6 h", "setting": "[3]; human, plasma, iv, 0.5 mg/kg", "value": "< 500", "unit": "nM"}, {"measurement": "peak plasma drug levels, 2-mg/kg versus 1-mg/kg cohort", "setting": "[3]; in vivo", "value": 2, "unit": "fold"}]}, {"smiles": "CCOC(=O)N[C@@H]1CC[C@@H]2[C@@H](C1)C[C@H]1C(=O)O[C@H](C)[C@H]1[C@H]2/C=C/c1ccc(-c2cccc(F)c2)cn1", "note": "[Vorapaxar, vorapaxar]", "values": [{"measurement": "inhibition of SFLLRN-induced aggregation at 2 hours", "setting": "PAR1 [4]; 40-mg loading dose (≈0.4 mg/kg)", "value": "≥ 80", "unit": "%"}, {"measurement": "inhibition of SFLLRN-induced aggregation at 30 minutes", "setting": "PAR1 [4]; 40-mg oral loading dose", "value": "no appreciable inhibition"}]}, {"smiles": "CCOc1cc2c(c(F)c1OCC)C(=N)N(CC(=O)c1cc(N3CCOCC3)c(OC)c(C(C)(C)C)c1)C2", "note": "[atopaxar]", "values": [{"measurement": "time to maximal platelet inhibition after the loading dose", "setting": "PAR1 [5]; LANCELOT-ACS subjects", "value": 6, "unit": "h"}, {"measurement": "QTc interval", "setting": "PAR1 [5]; higher dose levels", "value": "prolongation of the QTc interval was observed in some individuals"}]}]}
